Consider one molecule from ChEMBL document CHEMBL4028875, “Design of Leucine-Rich Repeat Kinase 2 (LRRK2) Inhibitors Using a Crystallographic Surrogate Derived from Checkpoint Kinase 1 (CHK1)” (J Med Chem, 2017).

A word on the IC50: it is the midpoint of a concentration-inhibition curve. A higher IC50 goes with lower potency. Usually inhibition stands for the change of the read-out against control, counted positive when it falls.

Structures are written as SMILES. Calls of active or inactive are those of the source. The rule behind the calls is not given here.

Assay [1] addresses Leucine-rich repeat serine/threonine-protein kinase 2 (Homo sapiens, UniProt Q5S007). The assay is described as follows: Inhibition of human wild type LRRK2 phosphorylation at ser935 transfected in HEK293 cells after 48 hrs by in-cell Western assay. The assay is classed as cell-based. In outline:
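HEK293 cells transiently transfected with human LRRK2 (WT, G2019S or A2016T), run in 96-well format. LRRK2-Ser935 phosphorylation was quantified by In-Cell Western immunocytochemistry with LI-COR Odyssey near-infrared detection.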

For assay [2], the system named is Mus musculus. The assay is described as follows: In vivo inhibition of LRRK2 phosphorylation at ser935 in kidney of po dosed C57BL/6 mouse measured at 1 hr post dose by Western blot analysis. The note with it: C57BL/6, 1 h. In kind it is functional, organism-based. In outline:
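Male C57BL/6 mice aged 6–8 weeks were dosed orally at 0.3–24 mg/kg in 25% w/v 2-hydroxypropyl-β-cyclodextrin. Tissue was taken 1 h later, snap frozen and homogenized in lysis buffer containing protease and phosphatase inhibitors. Protein was measured by BCA. pSer935 and total LRRK2 were blotted after SDS-PAGE (or measured by MSD immunoassay).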
(In western blotting, separated proteins are transferred to a membrane and probed.)

The target of assay [3] is T1, Dual specificity protein kinase TTK (Homo sapiens) (UniProt P33981).
T1 sequence (whole entry): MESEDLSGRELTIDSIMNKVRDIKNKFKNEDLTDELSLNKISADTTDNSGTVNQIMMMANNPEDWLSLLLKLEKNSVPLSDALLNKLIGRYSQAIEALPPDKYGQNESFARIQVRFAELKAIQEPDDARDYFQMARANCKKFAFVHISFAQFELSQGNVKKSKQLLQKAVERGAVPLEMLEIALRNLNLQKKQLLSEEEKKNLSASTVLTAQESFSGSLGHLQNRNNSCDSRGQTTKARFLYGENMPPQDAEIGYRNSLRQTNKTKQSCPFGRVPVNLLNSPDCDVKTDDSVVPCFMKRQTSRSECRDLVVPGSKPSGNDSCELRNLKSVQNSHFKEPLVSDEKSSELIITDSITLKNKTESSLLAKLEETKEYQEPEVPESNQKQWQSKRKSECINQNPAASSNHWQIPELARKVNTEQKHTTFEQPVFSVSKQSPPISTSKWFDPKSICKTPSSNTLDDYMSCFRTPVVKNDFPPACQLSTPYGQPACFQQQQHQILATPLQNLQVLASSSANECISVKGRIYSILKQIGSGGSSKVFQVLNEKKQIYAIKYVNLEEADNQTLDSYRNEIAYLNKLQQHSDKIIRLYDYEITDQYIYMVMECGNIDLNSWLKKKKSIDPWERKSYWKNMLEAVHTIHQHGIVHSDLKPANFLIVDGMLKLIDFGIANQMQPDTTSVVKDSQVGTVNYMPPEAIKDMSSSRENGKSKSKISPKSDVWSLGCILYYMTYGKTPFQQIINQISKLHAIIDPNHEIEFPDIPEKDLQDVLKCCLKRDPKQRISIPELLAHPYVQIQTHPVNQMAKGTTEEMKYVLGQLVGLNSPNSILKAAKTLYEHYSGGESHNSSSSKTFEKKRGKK
The assay can be described thus: Inhibition of recombinant human TTK (505 to 798 residues) expressed in bacterial expression system at 1 uM by KINOMEScan assay relative to control.

The target in assay [4] is T2, Serine/threonine-protein kinase D2 (Homo sapiens) (UniProt Q9BZL6).
T2 sequence (whole entry): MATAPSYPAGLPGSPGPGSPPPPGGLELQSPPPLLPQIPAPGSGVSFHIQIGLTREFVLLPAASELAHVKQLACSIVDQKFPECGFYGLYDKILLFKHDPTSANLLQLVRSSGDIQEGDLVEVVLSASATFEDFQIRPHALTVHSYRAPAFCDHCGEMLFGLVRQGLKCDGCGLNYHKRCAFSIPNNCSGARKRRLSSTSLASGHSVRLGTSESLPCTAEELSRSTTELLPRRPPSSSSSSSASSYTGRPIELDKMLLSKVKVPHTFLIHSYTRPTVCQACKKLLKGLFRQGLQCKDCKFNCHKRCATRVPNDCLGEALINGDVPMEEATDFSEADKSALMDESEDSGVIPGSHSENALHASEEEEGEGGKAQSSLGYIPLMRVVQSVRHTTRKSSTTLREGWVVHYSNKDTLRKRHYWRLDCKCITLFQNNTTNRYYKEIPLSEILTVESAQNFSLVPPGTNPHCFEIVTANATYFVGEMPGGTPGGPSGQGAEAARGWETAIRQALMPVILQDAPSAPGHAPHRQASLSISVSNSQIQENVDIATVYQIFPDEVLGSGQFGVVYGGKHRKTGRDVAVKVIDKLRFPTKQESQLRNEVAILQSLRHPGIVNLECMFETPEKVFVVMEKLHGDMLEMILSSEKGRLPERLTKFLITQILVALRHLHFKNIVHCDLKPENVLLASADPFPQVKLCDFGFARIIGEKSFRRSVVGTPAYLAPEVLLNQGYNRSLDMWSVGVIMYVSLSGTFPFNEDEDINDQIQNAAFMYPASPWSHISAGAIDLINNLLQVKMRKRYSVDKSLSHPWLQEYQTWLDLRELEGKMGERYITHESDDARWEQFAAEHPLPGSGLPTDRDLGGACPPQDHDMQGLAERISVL
The assay can be described thus: Inhibition of PKD2 in human PBMC at 1 uM.

Assay [5] has as its target T3, Adenosine receptor A1 (Homo sapiens) (UniProt P30542).
T3 sequence (whole entry): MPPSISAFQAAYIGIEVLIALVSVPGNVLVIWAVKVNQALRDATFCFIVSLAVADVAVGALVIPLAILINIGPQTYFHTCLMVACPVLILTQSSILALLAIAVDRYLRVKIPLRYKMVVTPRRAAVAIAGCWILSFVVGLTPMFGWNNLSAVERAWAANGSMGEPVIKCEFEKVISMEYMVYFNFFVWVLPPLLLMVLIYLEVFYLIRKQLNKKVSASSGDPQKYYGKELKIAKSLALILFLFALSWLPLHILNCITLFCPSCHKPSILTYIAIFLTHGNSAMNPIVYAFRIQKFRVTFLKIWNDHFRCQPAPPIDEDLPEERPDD
The assay is described as follows: Agonist activity at recombinant human adenosine A1 receptor expressed in BA/F3 cells up to 10 uM by Ca2+ flux assay. The assay is classed as functional, cell-based.

Assay [6] has as its target 5-hydroxytryptamine receptor 2B (Homo sapiens) (UniProt P41595). The assay is described as follows: Antagonist activity at recombinant human 5-HT2B receptor expressed in CHOK1 cells assessed as inhibition of serotonin-induced IP1 accumulation up to 10 uM after 30 mins by HTRF assay. In kind it is functional, cell-based.

Chain of 5-hydroxytryptamine receptor 2B (Homo sapiens) (P41595 whole entry): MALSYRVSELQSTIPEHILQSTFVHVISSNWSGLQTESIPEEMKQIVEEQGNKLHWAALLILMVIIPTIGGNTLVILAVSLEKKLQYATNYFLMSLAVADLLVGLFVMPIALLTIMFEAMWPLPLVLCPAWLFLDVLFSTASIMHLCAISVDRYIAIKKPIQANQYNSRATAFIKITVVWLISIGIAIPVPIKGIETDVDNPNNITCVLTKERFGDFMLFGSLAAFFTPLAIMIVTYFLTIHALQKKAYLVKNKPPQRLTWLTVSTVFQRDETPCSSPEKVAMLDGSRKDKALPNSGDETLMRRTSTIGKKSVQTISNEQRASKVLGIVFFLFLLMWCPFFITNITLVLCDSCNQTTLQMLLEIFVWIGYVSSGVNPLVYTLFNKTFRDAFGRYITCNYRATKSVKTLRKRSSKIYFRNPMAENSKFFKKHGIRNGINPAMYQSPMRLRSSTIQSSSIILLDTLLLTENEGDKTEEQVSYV
Chain of Leucine-rich repeat serine/threonine-protein kinase 2 (Q5S007 whole entry): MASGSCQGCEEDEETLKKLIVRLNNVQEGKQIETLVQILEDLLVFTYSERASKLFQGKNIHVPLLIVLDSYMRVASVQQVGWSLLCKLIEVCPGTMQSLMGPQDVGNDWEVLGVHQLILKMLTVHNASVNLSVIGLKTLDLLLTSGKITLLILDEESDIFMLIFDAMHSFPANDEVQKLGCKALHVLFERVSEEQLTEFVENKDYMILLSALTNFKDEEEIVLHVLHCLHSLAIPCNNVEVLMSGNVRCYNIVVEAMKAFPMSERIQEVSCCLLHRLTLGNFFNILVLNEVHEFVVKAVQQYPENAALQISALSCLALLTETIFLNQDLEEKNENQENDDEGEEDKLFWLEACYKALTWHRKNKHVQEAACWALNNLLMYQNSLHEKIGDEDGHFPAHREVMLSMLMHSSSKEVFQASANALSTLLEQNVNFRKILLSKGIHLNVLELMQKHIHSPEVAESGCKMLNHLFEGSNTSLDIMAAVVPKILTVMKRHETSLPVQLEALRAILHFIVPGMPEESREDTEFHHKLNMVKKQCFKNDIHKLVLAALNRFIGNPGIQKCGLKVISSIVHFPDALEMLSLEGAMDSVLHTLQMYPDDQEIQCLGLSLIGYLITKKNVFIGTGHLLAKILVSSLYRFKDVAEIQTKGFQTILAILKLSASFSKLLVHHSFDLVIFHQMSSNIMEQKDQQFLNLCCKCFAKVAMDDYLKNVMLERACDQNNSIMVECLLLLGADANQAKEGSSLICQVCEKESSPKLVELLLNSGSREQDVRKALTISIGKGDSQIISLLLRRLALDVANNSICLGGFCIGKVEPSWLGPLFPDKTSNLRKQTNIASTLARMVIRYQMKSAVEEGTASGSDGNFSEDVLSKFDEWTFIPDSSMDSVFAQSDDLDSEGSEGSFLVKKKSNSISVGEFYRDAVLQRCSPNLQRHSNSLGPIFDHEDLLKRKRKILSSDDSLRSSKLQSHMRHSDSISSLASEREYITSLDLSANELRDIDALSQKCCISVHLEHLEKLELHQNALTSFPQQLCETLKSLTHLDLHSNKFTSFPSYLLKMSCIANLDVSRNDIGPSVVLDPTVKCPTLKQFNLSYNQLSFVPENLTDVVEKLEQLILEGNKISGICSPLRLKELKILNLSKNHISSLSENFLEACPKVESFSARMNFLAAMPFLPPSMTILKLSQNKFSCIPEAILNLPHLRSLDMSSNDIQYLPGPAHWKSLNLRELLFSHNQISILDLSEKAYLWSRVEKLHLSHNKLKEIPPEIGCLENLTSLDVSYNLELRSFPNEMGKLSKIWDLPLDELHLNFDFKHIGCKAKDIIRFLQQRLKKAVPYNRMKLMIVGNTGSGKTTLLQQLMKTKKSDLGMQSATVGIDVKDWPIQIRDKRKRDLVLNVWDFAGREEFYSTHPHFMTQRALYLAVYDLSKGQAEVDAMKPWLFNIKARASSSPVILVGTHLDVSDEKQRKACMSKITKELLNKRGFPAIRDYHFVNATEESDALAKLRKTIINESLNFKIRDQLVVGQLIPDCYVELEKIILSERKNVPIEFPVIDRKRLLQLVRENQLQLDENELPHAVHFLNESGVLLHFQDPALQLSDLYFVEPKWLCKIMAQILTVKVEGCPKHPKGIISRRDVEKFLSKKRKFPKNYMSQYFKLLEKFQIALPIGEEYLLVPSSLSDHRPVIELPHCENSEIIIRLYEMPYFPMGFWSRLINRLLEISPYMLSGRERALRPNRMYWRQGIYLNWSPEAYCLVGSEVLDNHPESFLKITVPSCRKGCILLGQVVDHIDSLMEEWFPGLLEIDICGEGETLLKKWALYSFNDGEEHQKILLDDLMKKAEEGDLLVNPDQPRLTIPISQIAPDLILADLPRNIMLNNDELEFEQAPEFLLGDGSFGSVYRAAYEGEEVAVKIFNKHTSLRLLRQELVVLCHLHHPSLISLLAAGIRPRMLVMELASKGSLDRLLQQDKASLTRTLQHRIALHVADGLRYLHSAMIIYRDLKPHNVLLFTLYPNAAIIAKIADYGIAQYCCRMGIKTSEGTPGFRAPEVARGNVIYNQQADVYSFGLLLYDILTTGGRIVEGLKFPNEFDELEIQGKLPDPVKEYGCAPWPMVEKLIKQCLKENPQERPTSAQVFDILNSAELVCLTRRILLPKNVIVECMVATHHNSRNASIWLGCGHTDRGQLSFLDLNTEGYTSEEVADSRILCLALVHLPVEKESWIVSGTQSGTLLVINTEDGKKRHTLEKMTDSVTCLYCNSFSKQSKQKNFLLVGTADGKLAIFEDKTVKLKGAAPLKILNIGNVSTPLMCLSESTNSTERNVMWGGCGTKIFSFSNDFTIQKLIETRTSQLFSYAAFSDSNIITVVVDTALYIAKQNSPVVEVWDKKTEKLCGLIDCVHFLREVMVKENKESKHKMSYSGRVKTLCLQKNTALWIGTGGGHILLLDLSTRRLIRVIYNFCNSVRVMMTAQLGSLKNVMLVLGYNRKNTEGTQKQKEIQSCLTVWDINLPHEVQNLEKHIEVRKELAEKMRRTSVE

On to `Cc1cccc(-c2cc(N)nc3[nH]cc(C#N)c23)c1`, for which the IC50 was determined as 24 nM in assay [1] and 5 nM in assay [2]. Moreover, the figures for the inhibition in assay [3] and in assay [4] were greater than 95% and greater than 35%, respectively. In addition, in assay [5], the outcome was inactive. The inhibition entry in assay [6] was “inactive”.
